The record followed here is the RNAGym collection of RNA variant scans (doi:10.1126/science.aae0568).

Fewer inactive variants are shown than the library holds.

First the molecules themselves.
B1: tRNA (parent)
chain: GUUCCGUUGGCGUAAUGGUAACGCGUCUCCCUCCUAAGGAGAAGACUGCGGGUUCGAGUCCCGUACGGAACG

The data set covers variants of B1. Put plainly: yeast fitness relative to wild type (ratio to wild type); higher = fitter; tRNA-Arg(CCU), competitive growth, 37 C, YPD. Put shortly: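 Variants of the tRNA-Arg(CCU) gene were chemically synthesised with a 3% per-site mutation rate across 69 sites and placed at the native genomic locus in Saccharomyces cerevisiae. Six parallel replicates of the pooled strains were competed in YPD at 37°C for 24 hours, and gene amplicons from the start and end populations were read by 100-nucleotide paired-end sequencing. Darwinian fitness relative to wild type was derived from changes in genotype frequencies. Genotypes required ≥ 100 starting reads, and estimates < 0.5 were set to 0.5.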
Turning to GUUCCGUUGGCGUAAUGGUCACGCGUCUCCCUCCUAAGGACCAGACUGCGGGUUCAAGUCCCGCACGGAACG, the yeast fitness was at most 0.5. To GUUCCGUUGGCGUAAUGGUCACGCGUCUCCCUCCUAAGGAGAAGACUGCGGGUUUGAGUCCCGUAGGGAACG belongs at most 0.5.

Turning to GUUCCGUUGGCGUAAUGGUCACGCGUCUCCCUCCAGAGGAGAACACUGCGGGUUCGAGUCCCGUACGUAACG, the yeast fitness is at most 0.5. Turning to GUUCCGUUGGCGUAAUGGUCACGCGUCUCCCUCCUAAGGAGAAGACUGCGGGUUCGAGACCGGUACGGACCG, the yeast fitness is at most 0.5. Turning to GUUCCGUUGGCGUAAUGGUCACGCCUCUCCCUUCUAAGGAGAAGACUGCGGGUUCGAGUACCGUAGGGAACG, the yeast fitness was at most 0.5. As for GUUCCGUUGGCGUAAUGGUCACGCGUCUCCCUCCUAAGGAGAAGACUGCGGGUUUGAGUCCCGUACGGAACG, the yeast fitness was found to be 0.612. To GUUCCGUUGGCGUAAUGGUCACGCGUCUCCCUCCUAAGGAGAAGACUGCGGGUUCGAGUCCCGUACCGGACG belongs 0.539.

Take GUUCCGUUGGCGUAAUGGUCACGCCUCUCCCUCCUAAGGAGAACACUGCGGGUUCGAAUCCCGUACGCAACG: the yeast fitness is at most 0.5. The figure for GUUCCGUUGGCGUAAUGGUCACGCGUCACCCUCCUAAGGAGAAGACUGCGGGUUCGAGUCCCGUACGGAGCG is 0.564; for GUUCCGUUGGCGUAAUGGUGGCGCGUCUCCCUCCUAAGGAGAAGACUGCGGGUUCGAGUCCCGUACGGAACG it is 0.986; for GUUCCGUUGGCGUAAUGGUCACGCCUCUCCCUCCUAAGGCGACGACUGCGGGUUAGAGUCGCGUAGGGAACG it is at most 0.5.

Turning to GUUCCGUUGGCGUAAUGGUCACGCGUCUCCCGCCUAAGGAGAAGGCUGCGGGAACGAGUCCCGUACGGAACG, the yeast fitness was determined as 0.533. On to GUUCCGUUGGCGUAAUGGUCACGCGUCUCCCUCCUAAGGAGAAGACUGCGGGUUCGAGCCCCGUACGGAACG, for which the yeast fitness came to 0.749.

As to GUUCCGUUGGCGUAAUGGUCACGCGUCUCCCUCCUAAGGAGAACACUACGAGUUCGAGUCCCGUACGGAACG, the yeast fitness is at most 0.5. To GUUCCGUUGGCGUAAUGGUCACGCGUCUCCCUCCUAAGGAGAAGAGUGCGGGUUCGAGUCCGGUACGGAACG belongs 0.529; to GUUCCGUUGGCGUAAUGGUGACGCGUCUCCCUCCUCAGGAGAAGACUGGGGGUUCGAGUCGGGUACGGAACG, at most 0.5; to GUUCCGUUGGCGUAAUGGUGACGCGUCUCCCUCCUGUGGAGAAGACUGCGGGUUCGAGUCCCGUACGGAACG, at most 0.5. To GUUCCGUUGGCGUAAUGGUCACGCGUCUCCCUCCUAAGGAGAAGACUACGGGUUCGAGUCCCGUACGGAACG belongs 0.908; to GUUCCGUUGGCGUAAUGGUGACGCGUCUCCCUCCUAGAGAGAAGACUGCGGGUUUGAGGCCCGUACGGAACG, 0.563; to GUUCCGUUGGCGUAAUGGUGGUGCGUCUCCCUCCUAAGGAGAAGACUGCGGGUUCGAGUCCCGUACGGAACG, 0.564. Regarding GUUCCGUUGGCGUAAUGGUGACGCGUCUCCCUCCUUAGGAGAAGACUGCGGGUUGGAGUCCCGUACGGAACG, the yeast fitness is at most 0.5. In the case of GUUCCGUUGGCGUAAUGGUCACGCGUCUCCCUCCUAAGGAGAAGACUGCGGGUUCGACUCCCGUACGGAACG, the yeast fitness is 1.03. Take GUUCCGUUGGCGUAAUGGUGGCGCGUCUGCCUCCUAAGGAGAAGAGUGCGGAUUCGAGUCCCGUACGGAACG: the yeast fitness was at most 0.5. Take GUUCCGUUGGCGUAAUGGUGACGCGUCUCCCUCCUACGAAGAAGACUGCGGGUUCGAGUCCCGUUCGGACCG: the yeast fitness is at most 0.5. As to GUUCCGUUGGCGUAAUGGUCACGCGUCUCCCUCCUAAGGAGAAGACACCGGGUUCGAGUCCCGUACGGAACG, the yeast fitness was found to be 0.526. To GUUCCGUUGGCGUAAUGGUGACGCGUCUCCCUCCUACGGAGAAGACUGCGGGUUCGAGUCCCGUACGAAACG belongs 0.515. To GUUCCGUUGGCGUAAUGGUCACGCGUCCACCUCCUUAGGUGAAGACUGGGGGUUCGAGUCCCCUACGGAUCG belongs at most 0.5; to GUUCCGUUGGCGUAAUGGUGACGCGUCUCCCUCCUGAGGAGAAGACUGCGGGUUCGAGUCCCGUACGGAACG, 1.01; to GUUCCGUUGGCGUAAUGGUGACGCGUCUCCCUCCUUAGGAGAAGACUGCGGGUUCGAGUCCCGUACGGAACG, 0.644. Regarding GUUCCGUUGGCGUAAUGGUCACGCGUCCCCCUCAUAAGGAGAAGACUGCGGGUUCGAGUCCCGUACGGAACG, the yeast fitness was determined as 0.791.

Regarding GUUCCGUUGGCGUAAUGGUCACGCGUCUCCCUCCUAAGGAGAAGACUGCGGGUUCGAGACCCGUCCGGACCG, the yeast fitness was at most 0.5. GUUCCGUUGGCGUAAUGGUGGCGCGUCUCCCUCGUAAGGAGAAGACUGCGGGUUCGAGUCUCGUACGGACCG: the yeast fitness is at most 0.5. The figure for GUUCCGUUGGCGUAAUGGUCACGCGUCUCCCUCCUAAGGAGAAGACUGCGGGUUCGAGUCCCAUACGGAACG is 0.843; for GUUCCGUUGGCGUAAUGGUCACGCCUCUCCCUACUAAGGAGAAGACUGCGGGUUAGAGUCCCGUACGGAACG it is at most 0.5.

As for GUUCCGUUGGCGUAAUGGUGACGCGUCUCCCUCCUUAGGAGAAGACUGCGGGUUCGAGUCCCGUACGCAACG, the yeast fitness was 0.535.

With GUUCCGUUGGCGUAAUGGUCACGCGUCUCCCUCCUAAGGAGAAGACUGCGGGUUCGAGUGCUGUACGGAACG, the yeast fitness is at most 0.5. To GUUCCGUUGGCGUAAUGGUCACGCGUCUCCCUCCUAAGGAGAAGACUAAGGGUUCGAGUCCCGUACGGAACG belongs 0.557; to GUUCCGUUGGCGUAAUGGUGACGCGUCUCCCUCCUAGGGAGAAAACUGCGGGUUCGAGUCCCGUUCGGAACG, at most 0.5. Regarding GUUCCGUUGGCGUAAUGGUCACACGUCUCCCUCCUAAGGAGAAGACUGCGGGUUGGAGUACCGUACGGAACG, the yeast fitness amounted to 0.561. For the variant GUUCCGUUGGCGUAAUGGUCACGCGUCUCCCUCCCAAGGAGAAGACUGCGCGUUCGAGUGCCGUACGGAUCG, the yeast fitness was at most 0.5. Regarding GUUCCGUUGGCGUAAUGGUCACGCGUCUCCCUCCUAAGGAGAAAAUUGCGGGUUCGAGUCCCGUACGGCACG, the yeast fitness was found to be 0.698.

Regarding GUUCCGUUGGCGUAAUGGUCACGCGUCUCCCUCCUAAGGAGAACACUGCGGGUUCGAGUCCCGUACGGAUCG, the yeast fitness turned out to be 0.573.

As for GUUCCGUUGGCGUAAUGGUCACGCGUCUCCCUCCUAAGGAGAAGACUGGGGGUUCGAGUCCCGUACGGAACG, the yeast fitness was found to be 0.795. To GUUCCGUUGGCGUAAUGGUCACGCGUCUCCCUCCUAAGGAGAAGACUGUGGGUUCGAGUCCCGUACGGAACG belongs 1.03. For the variant GUUCCGUUGGCGUAAUGGUCACGCGUCUCCCUCCUAAGGAGAAGACUGCGGAUUCGAGUCCCGUACGAAACG, the yeast fitness is at most 0.5. GUUCCGUUGGCGUAAUGGUCACGCGUCUCCCUCCUAAGGAGAAGACUGCGGGUUCGAGUCCAGUACGCAACG: the yeast fitness was at most 0.5.

With GUUCCGUUGGCGUAAUGGUCACGCGUCUCCCUCCUAAGGAGAAGAGUGCGGGUUCGAGUCCCGUACGGAACG, the yeast fitness came out at 1.02.

Take GUUCCGUUGGCGUAAUGGUCACGCGUCCCCCUCCUAAGGUGAAGACUGCGGGUUCGAGUCCCGUACGGAACG: the yeast fitness turned out to be 0.971. To GUUCCGUUGGCGUAAUGGUCACGCGUCUCCCUCCUAAGGAGAAGACUGCGGGUUUGAGUCCCGUACAGAACG belongs 0.53; to GUUCCGUUGGCGUAAUGGUCACGCGUCUCCCUCCUAAGGAGAAAACUGCGGGUUCGAGUACCGUACAGAACG, at most 0.5; to GUUCCGUUGGCGUAAUGGUCACGCGUCUCCCUCCUAAGGAGAAGACUGAGGAUUCGAGUCUCGUACGGAACG, at most 0.5. The figure for GUUCCGUUGGCGUAAUGGUCACGCGACUCCCUCCUAAGGAGAAGACUGCGGGUUCGAGUCACGUUCGGAACG is 0.555. With GUUCCGUUGGCGUAAUGGUGACGCGUCUCCCUCCUUAGGAGAAGACUGGGGGUUCGAGUCCCGUACGGAACG, the yeast fitness is at most 0.5. For GUUCCGUUGGCGUAAUGGUCACGCGUCUCCCUCCUAAGGAGAAGACUGCGGGUUCGAGUACCGUACGGAACG, the yeast fitness was 0.587. The figure for GUUCCGUUGGCGUAAUGGUGACGCGUCUCCCUCCUAAGGAGAAGACUGCGGGUUCGAGUCCCGUACGGAACG is 1; for GUUCCGUUGGCGUAAUGGUCACGCGUCUCCCUCCUAAGGAGAAGACUGGGGGUUCGAGUCCCGUACAGAACG it is 0.59.

On to GUUCCGUUGGCGUAAUGGUCACGCGUCUCCCUCCUAAGGAGAAGACUGCGGGCUCGAGUCCCGUACGGAACG, for which the yeast fitness was 0.717.

Turning to GUUCCGUUGGCGUAAUGGUGACGCGUCUCCCUCCUAUGGAGAAGACUGCGGGUUCGAGUCCCGUACGGAACG, the yeast fitness turned out to be 0.795. On to GUUCCGUUGGCGUAAUGGUGACGCGUCUCCCUCCUACGGAGAAGACUGCGGGUUCGAGUCCCGUACGGAACG, for which the yeast fitness was 0.929.

Regarding GUUCCGUUGGCGUAAUGGUCACGCGUCUCCCUCCUAAGGAGAAGACUGCGGAUUCGAGUCCCGUACGGAACG, the yeast fitness was determined as 0.705. To GUUCCGUUGGCGUAAUGGUCACGCGUCCCACUCCUAAGGAGAACGCUGCGGGUUAGAGUCCCCUACGGAACG belongs at most 0.5; to GUUCCGUUGGCGUAAUGGUCACGCGUCUCCCUCCUAAGGAGAAAACUGCGGGUUCGAGUCCCGUACGGAACG, 0.778; to GUUCCGUUGGCGUAAUGGUCACGCGUCGCCCUCCUAAGGAGAAGACUGCGGGUUCGAGUCCCGUACGGCACG, 0.714. Turning to GUUCCGUUGGCGUAAUGGUCACGCGUCUCCCUCCUAAGGAAAAGACUGCGGGUUCGAGUCCCGUACGGAACG, the yeast fitness is 0.779. As to GUUCCGUUGGCGUAAUGGUCACGCGUCUCCCUCCUAAGGAGAACACUGCGGGUUCGAGUCUCGUACGGAACG, the yeast fitness turned out to be 0.56. Regarding GUUCCGUUGGCGUAAUGGUGACGCGUCUCCCUCCUCAGGAGAAGACUCCGGGCUCGAGUCCCGUACGGACCG, the yeast fitness is at most 0.5. The figure for GUUCCGUUGGCGUAAUGGUCACGCGUCUCCCUCCUAAAGAGAAGACUGCGGGUUCGUGUCCCGUACGGAACG is at most 0.5; for GUUCCGUUGGCGUAAUGGUCACGCGUCUCCCUCCUAAGGAGAAGACUGCGGGUUCUAGUCCCGUACGGAACG it is 0.765. Regarding GUUCCGUUGGCGUAAUGGUCACGCGUCUCCCUCCUAAGGAGAAGACUGCGGGUUCAAGUCCCGUACGGAACG, the yeast fitness turned out to be 0.866.

With GUUCCGUUGGCGUAAUGGUCACGCGUCUCCCUCCUAAGGAGAAGACUGCGGGUUCGAGUCCCGGACGGAACG, the yeast fitness came out at 0.746. To GUUCCGUUGGCGUAAUGGUCACACGUCUCCCUCCAAAGGAGAAGACUGCGGCUUAGAGUCCCGUACGGAACG belongs at most 0.5; to GUUCCGUUGGCGUAAUGGUCACACGUCUUCCUCCUCAGGAGACGACUGCGGGUUCGAGUCCCGUACGGAACG, at most 0.5; to GUUCCGUUGGCGUAAUGGUCACGCGUCUCCCUCCUAAGGAGAAGACUGCGGGUUCAAGUCCCGUACAGAACG, 0.577. The figure for GUUCCGUUGGCGUAAUGGUGACGCGUCUCCCUCCUUAGGAGAAGACUGCGGGUUCGAGUCCCGUAAGGAACG is 0.529; for GUUCCGUUGGCGUAAUGGUCACGCGCCUCUCUCCUAAGGAGAAGACUGCGGGUUCGAGUCACGUACGGAACG it is at most 0.5.
